Data reported in ChEMBL document CHEMBL3120122, “Highly potent HCV NS4B inhibitors with activity against multiple genotypes” (J Med Chem, 2014).

What was measured:
[1] = Cytotoxicity against human HuH7 cells; assay type: cell-based, Huh-7
Hepatitis C virus [2] = assay: Antiviral activity against HCV Con1 expressing NS4B H94N mutant infected in human HuH7 cells assessed as inhibition of viral RNA replication after 3 days by dual-glo luciferase reporter gene assay; assay type: functional, organism-based, Hepacivirus hominis; conditions: isolate Con1, Huh-7, 72 h
In short: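 Tested in the HCV genotype 1b replicon assay carrying the NS4B H94N substitution, alongside the matched 1a, 1b and 2a-JFH replicon screens.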

Hepatitis C virus [3] = assay: Antiviral activity against HCV JFH-1 expressing NS4B infected in human HuH7 cells assessed as inhibition of viral RNA replication after 3 days by dual-glo luciferase reporter gene assay; assay type: functional, organism-based, Hepacivirus hominis; conditions: JFH-1, Huh-7, 72 h
Hepatitis C virus [4] = assay: Antiviral activity against HCV Con1 expressing wild type NS4B infected in human HuH7 cells assessed as inhibition of viral RNA replication after 3 days by dual-glo luciferase reporter gene assay; assay type: functional, organism-based, Hepacivirus hominis; conditions: isolate Con1, Huh-7, 72 h
In short: (§1)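 Measured in HCV replicon assays, not infection, using genotype 1a, 1b and 2a (JFH) replicons; the read-out is inhibition of replicon replication.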

[5] = Lipophilicity, log D of the compound at pH 7.4 by chromatographic analysis; assay type: physicochemical; conditions: buffer
[6] = Displacement of tritium labeled (R)-6-cyclopropyl-4-methyl-N-(morpholin-3-ylmethyl)-8-(trifluoromethyl)quinoline-2-carboxamide from recombinant HCV genotype 1b C-terminal His6-tagged NS4B expressed in baculovirus infected insect SF9 cells after overnight incubation by scintillation proximity assay; parameters: species or system Hepatitis C virus subtype 1b
Hepatitis C virus [7] = assay: Selectivity ratio of EC50 for HCV Con1 expressing NS4B H94N mutant to EC50 for HCV Con1 expressing wild type NS4B; assay type: functional, Hepacivirus hominis, isolate Con1
[8] = Selectivity ratio of EC50 for HCV JFH-1 expressing NS4B to EC50 for HCV Con1 expressing wild type NS4B; assay type: functional
Hepatitis C virus [9] = assay: Antiviral activity against HCV H77 expressing wild type NS4B infected in human HuH7 cells assessed as inhibition of viral RNA replication after 3 days by dual-glo luciferase reporter gene assay; assay type: functional, organism-based, Hepacivirus hominis; conditions: genotype 1a H77, Huh-7, 72 h; in short: as §1
[10] = Intrinsic clearance in rat liver microsomes at 3 uM after 1 hr in presence of NADPH and UDP-glucuronic acid; assay type: ADME; conditions: read-out: CLH (converted)
[11] = Intrinsic clearance in human liver microsomes at 3 uM after 1 hr in presence of NADPH and UDP-glucuronic acid; assay type: ADME; conditions: read-out: CLH (converted)
[12] = Oral bioavailability in Sprague-Dawley rat; assay type: ADME, organism-based; conditions: in vivo
[13] = Half life in iv dosed Sprague-Dawley rat administered as 30 mins infusion; assay type: ADME, organism-based; conditions: in vivo
[14] = Volume of distribution at steady state in iv dosed Sprague-Dawley rat administered as 30 mins infusion; assay type: ADME, organism-based; conditions: in vivo, read-out: Vdss
[15] = Clearance in iv dosed Sprague-Dawley rat administered as 30 mins infusion; assay type: ADME, organism-based; conditions: in vivo
Hepatitis C virus [16] = assay: Antiviral activity against HCV ED43 expressing NS4B infected in human HuH7 cells assessed as inhibition of viral RNA replication after 3 days by dual-glo luciferase reporter gene assay; assay type: functional, organism-based, Hepacivirus hominis; conditions: ED43, Huh-7, 72 h
Hepatitis C virus [17] = assay: Antiviral activity against HCV S52 expressing NS4B infected in human HuH7 cells assessed as inhibition of viral RNA replication after 3 days by dual-glo luciferase reporter gene assay; assay type: functional, organism-based, Hepacivirus hominis; conditions: S52, Huh-7, 72 h
Hepatitis C virus [18] = assay: Antiviral activity against HCV genotype 2b expressing full length NS4B infected in human HuH7 cells assessed as inhibition of viral RNA replication after 3 days by dual-glo luciferase reporter gene assay; assay type: functional, organism-based, Hepacivirus hominis; conditions: Huh-7, 72 h
Hepatitis C virus [19] = assay: Antiviral activity against HCV Con1 expressing NS4B H94S mutant infected in human HuH7 cells assessed as inhibition of viral RNA replication after 3 days by dual-glo luciferase reporter gene assay; assay type: functional, organism-based, Hepacivirus hominis; conditions: isolate Con1, Huh-7, 72 h
Hepatitis C virus [20] = assay: Antiviral activity against HCV genotype 6a expressing NS4B infected in human HuH7 cells assessed as inhibition of viral RNA replication after 3 days by dual-glo luciferase reporter gene assay; assay type: functional, organism-based, Hepacivirus hominis; conditions: Huh-7, 72 h

| Structure (SMILES) | CC50 [1] | EC50 (Hepatitis C virus [2]) | EC50 (Hepatitis C virus [3]) | EC50 (Hepatitis C virus [4]) | chromatographic logD [5] | Kd [6] | Ratio EC50 (Hepatitis C virus [7]) | Ratio EC50 [8] | EC50 (Hepatitis C virus [9]) | CLint scaled at 3 µM [10] | CLint scaled at 3 µM [11] | bioavailability [12] | half-life [13] | Vd [14] | clearance [15] | EC50 (Hepatitis C virus [16]) | EC50 (Hepatitis C virus [17]) | EC50 (Hepatitis C virus [18]) | EC50 (Hepatitis C virus [19]) | EC50 (Hepatitis C virus [20]) |
| --- | --- | --- | --- | --- | --- | --- | --- | --- | --- | --- | --- | --- | --- | --- | --- | --- | --- | --- | --- | --- |
| Cc1cc(-c2nnc(N[C@H]3C[C@](O)(C(F)F)C3)o2)nc2c(C(C)(C)C)cc(OCC(F)(F)F)cc12 | 6240 nM | 3.4 nM | 684 nM | 0.32 nM | 4.1 |  |  |  |  |  |  |  |  |  |  |  |  |  |  |  |
| Cc1cc(-c2nnc(NCC3OCCO3)o2)nc2c(C(C)(C)C)cc(OCC(F)(F)F)cc12 | 20400 nM | 54 nM | 3580 nM | 1.3 nM | 3.9 | 31 nM | 42 | 2720 | 0.9 nM |  |  |  |  |  |  |  |  |  |  |  |
| Cc1cc(-c2nnc(NCC3OCCO3)o2)nc2c(C(F)(F)F)cc(OCC(F)(F)F)cc12 | 26600 nM | 206 nM | 15600 nM | 5 nM | 3.6 |  |  |  |  |  |  |  |  |  |  |  |  |  |  |  |
| Cc1cc(-c2nnc(N[C@H]3C[C@](O)(C(F)F)C3)o2)nc2c(C(C)(C)C)cc(NCC(F)(F)F)cc12 | 5440 nM | 0.74 nM | 25 nM | 0.08 nM | 3.7 |  |  | 312 | 0.05 nM | 3.67 mL/min/kg | 3.33 mL/min/kg | 25% | 5.2 h | 5 L/kg | 14.5 mL/min/kg | 0.76 nM | 2.3 nM | 0.16 nM | 4.4 nM |  |
| COc1cc(C(F)(F)F)c2nc(-c3nnc(NCC4OCCO4)o3)cc(C)c2c1 | 50000 nM | 719 nM |  | 32 nM | 3.4 |  |  |  |  |  |  |  |  |  |  |  |  |  |  |  |
| Cc1cc(-c2nnc(N[C@@H]3CCC[C@H](O)C3)o2)nc2c(C(C)(C)C)cc(OCC(F)(F)F)cc12 | 20900 nM | 5.5 nM | 96 nM | 0.32 nM | 4 |  |  | 300 | 0.09 nM |  |  |  |  |  |  | 1.5 nM | 30 nM | 0.9 nM |  |  |
| Cc1cc(-c2nnc(NCC3OCCO3)o2)nc2c(C(C)(C)C)cc(NCC(F)(F)F)cc12 | 16000 nM | 4.3 nM | 1100 nM | 0.15 nM | 3.6 |  |  |  |  |  |  |  |  |  |  |  |  |  |  |  |
| Cc1cc(-c2nnc(NC3CCCC3)o2)nc2c(C(C)(C)C)cc(OCC(F)(F)F)cc12 |  | 35 nM | 3030 nM | 0.63 nM | 4.9 |  |  |  |  |  |  |  |  |  |  |  |  |  |  |  |
| Cc1cc(-c2nnc(N[C@H]3CCC[C@@H](O)C3)o2)nc2c(C(C)(C)C)cc(NCC(F)(F)F)cc12 |  |  | 201 nM |  |  |  |  |  |  |  |  |  |  |  |  |  |  |  |  |  |
| Cc1cc(-c2nnc(N[C@@H]3CCC[C@H](O)C3)o2)nc2c(C(C)(C)C)cc(NCC(F)(F)F)cc12 | 6250 nM | 0.6 nM | 3 nM | 0.09 nM | 3.6 |  |  | 30 | 0.08 nM | 4 mL/min/kg | 3.67 mL/min/kg | 88% | 11 h | 2.4 L/kg | 10.8 mL/min/kg | 0.9 nM | 3.7 nM | 0.6 nM | 0.34 nM | 3.1 nM |
| Cc1cc(-c2nnc(N[C@H]3C[C@@H](O)C3)o2)nc2c(C(C)(C)C)cc(OCC(F)(F)F)cc12 | 10800 nM | 41 nM | 208 nM | 1.3 nM | 3.4 |  |  |  |  |  |  |  |  |  |  |  |  |  |  |  |
| Cc1cc(-c2nnc(Nc3ccccc3)o2)nc2c(C(F)(F)F)cc(-c3ccccc3)cc12 | 86400 nM |  | > 20000 nM | 5.9 nM | 5.6 |  |  |  |  | 11.7 mL/min/kg | 7.67 mL/min/kg |  | 2.3 h | 1.8 L/kg | 17.5 mL/min/kg |  |  |  |  |  |
| Cc1cc(-c2nnc(NC3CCCC3)o2)nc2c(C(C)(C)C)cc(NCC(F)(F)F)cc12 | 15800 nM | 5.2 nM | 525 nM | 0.15 nM | 4.6 |  |  |  |  |  |  |  |  |  |  |  |  |  |  |  |
| Cc1cc(-c2nnc(N[C@H]3C[C@H](O)C3)o2)nc2c(C(C)(C)C)cc(OCC(F)(F)F)cc12 | 25900 nM | 714 nM | 5220 nM | 3.5 nM |  |  |  |  |  |  |  |  |  |  |  |  |  |  |  |  |
